Calls of active or inactive are those of the source. The calls are words filed in the database; no cut-off is given here.
What was measured:
Arginase [1] = biological target: T1, Arginase (Leishmania amazonensis, UniProt O96394); experiment: Inhibition of recombinant Leishmania amazonensis arginase expressed in Escherichia coli assessed as reduction in urea production using L-arginine as substrate by Berthelot colorimetric method relative to control
In short: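 Arginase overexpressed in E. coli and purified. Urea formed was measured colorimetrically by the Berthelot method. IC50 given as mean ± SEM.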

Leishmania amazonensis [2] = experiment: Antileishmanial activity against Leishmania amazonensis MHOM/BR/1973/M2269 promastigotes assessed as inhibition of parasite growth incubated for 72 hrs by MTT assay; assay type: functional, organism-based; details: MHOM/BR/1973/M2269, 72 h
In short: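 MHOM/BR/1973/M2269 promastigotes grown to stationary phase in M199 with 10% FBS, 5 ppm hemin, streptomycin and penicillin; 5.0 × 10^5 cells exposed 72 h to compounds at 100 µM to 0.78 µM (amphotericin B control, 10 µM downward). Formazan dissolved in DMSO and read at 570 nm. EC50 from a normalized variable-slope sigmoidal fit; mean ± SEM.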

[3] = biological target: Arginase (Leishmania amazonensis) (UniProt O96394); experiment: (§1) Mixed type inhibition of recombinant Leishmania amazonensis arginase expressed in Escherichia coli assessed as reduction in urea production by measuring dissociation constant for enzyme-substrate-inhibitor complex using L-arginine as substrate by Berthelot colorimetric method based Dixon/Cornish-Bowden plot analysis relative to control
In short: (§2)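 Urea read by the Berthelot method. Ki and Kis taken from Dixon and Cornish-Bowden plots; Cornish-Bowden slopes compared statistically. Points are means of three independent experiments run in duplicate; constants given as mean ± SEM.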

[4] = biological target: Arginase (Leishmania amazonensis) (UniProt O96394); experiment: Inhibition of recombinant Leishmania amazonensis arginase expressed in Escherichia coli assessed as reduction in urea production at 100 uM using L-arginine as substrate by Berthelot colorimetric method relative to control
Arginase [5] = biological target: T1, Arginase; experiment: as §1, with “Competitive” for “Mixed type”, “enzyme-inhibitor” for “enzyme-substrate-inhibitor”; in short: as §2
Leishmania amazonensis [6] = experiment: Antileishmanial activity against Leishmania amazonensis MHOM/BR/1973/M2269 promastigotes assessed as inhibition of parasite growth at 100 uM incubated for 72 hrs by MTT assay; assay type: functional, organism-based
In short: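 Single-concentration screen at 100 µM. Stationary-phase MHOM/BR/1973/M2269 promastigotes in supplemented M199, 5.0 × 10^5 cells, exposed 72 h. Formazan dissolved in DMSO and read at 570 nm.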

[7] = biological target: Arginase (Leishmania amazonensis) (UniProt O96394); experiment: Ratio of Ki to Kis for inhibition of recombinant Leishmania amazonensis arginase expressed in Escherichia coli assessed as reduction in urea production using L-arginine as substrate by Berthelot colorimetric method based Dixon/Cornish-Bowden plot analysis relative to control

| SMILES | IC50 (Arginase [1]; read-out: IC50) [µM] | Kis [3] [µM] | inhibition [4] | Ki (Arginase [5]) [µM] | IC50 (Arginase [1]) | Ratio [7] | EC50 (Leishmania amazonensis [2]) [µM] | growth inhibition (GI) (Leishmania amazonensis [6]) |
| --- | --- | --- | --- | --- | --- | --- | --- | --- |
| CC(=O)Nc1ccccc1C(F)(F)C(=O)NNc1ccccn1 | > 100 | – | 8% | – | – | – | > 100 | – |
| CC(=O)Nc1ccccc1C(F)(F)C(=O)Nc1ccccc1 | – | – | inactive | – | Not Active | – | – | – |
| CC(=O)Nc1ccc(C)cc1C(F)(F)C(=O)NNc1ccccn1 | > 100 | – | – | – | – | – | > 100 | – |
| C[C@@H]1[C@H](O)[C@@H](C)/C=C/C=C/C=C/C=C/C=C/C=C/C=C/[C@H](O[C@@H]2O[C@H](C)[C@@H](O)[C@H](N)[C@@H]2O)C[C@@H]2O[C@](O)(C[C@@H](O)C[C@@H](O)[C@H](O)CC[C@@H](O)C[C@@H](O)CC(=O)O[C@H]1C)C[C@H](O)[C@H]2C(=O)O [AMPHOTERICIN B] | – | – | – | – | Not Active | – | 0.33 | – |
| CC(=O)Nc1ccccc1C(F)(F)C(=O)NCc1ccccc1 | 37 | 6.5 | > 70% | 32 | – | 5 | > 100 | – |
| CC(=O)Nc1ccc(C)cc1C(F)(F)C(=O)NC(C)C | – | – | inactive | – | Not Active | – | – | – |

Continued, in another order:

| IC50 (Arginase [1]; read-out: IC50) [µM] | Kis [3] [µM] | inhibition [4] | Ki (Arginase [5]) [µM] | IC50 (Arginase [1]) | Ratio [7] | SMILES | EC50 (Leishmania amazonensis [2]) [µM] | growth inhibition (GI) (Leishmania amazonensis [6]) |
| --- | --- | --- | --- | --- | --- | --- | --- | --- |
| 38 | 11 | > 70% | 26 | – | – | CC(=O)Nc1ccccc1C(F)(F)C(=O)NNc1ccc(C(F)(F)F)cc1 | > 100 | – |
| – | – | inactive | – | Not Active | – | CC(=O)Nc1ccccc1C(F)(F)C(=O)Nc1ccc(Cl)cc1 | – | – |
| 12 | – | > 70% | 5.1 | – | – | CC(=O)Nc1ccccc1C(F)(F)C(=O)NNc1ccccc1 | 12.7 | Active |
| 12 | 26 | > 70% | 1.3 | – | – | CC(=O)Nc1ccc(C)cc1C(F)(F)C(=O)NNc1ccccc1 | > 100 | – |

— ChEMBL document CHEMBL4385644, “Phenylhydrazides as inhibitors of Leishmania amazonensis arginase and antileishmanial activity” (Bioorg Med Chem, 2019)
